The RNAGym collection of RNA variant scans (doi:10.1126/science.aae0568)
Fewer inactive variants are shown than the library holds.

B1: tRNA (parent)
chain: GUUCCGUUGGCGUAAUGGUAACGCGUCUCCCUCCUAAGGAGAAGACUGCGGGUUCGAGUCCCGUACGGAACG

Variants of: B1
Assay: yeast fitness relative to wild type (ratio to wild type); higher = fitter; tRNA-Arg(CCU), competitive growth, 37 C, YPD
Method in brief: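 Variants of the tRNA-Arg(CCU) gene were chemically synthesised with a 3% per-site mutation rate across 69 sites and placed at the native genomic locus in Saccharomyces cerevisiae. Six parallel replicates of the pooled strains were competed in YPD at 37°C for 24 hours, and gene amplicons from the start and end populations were read by 100-nucleotide paired-end sequencing. Darwinian fitness relative to wild type was derived from changes in genotype frequencies. Genotypes required ≥ 100 starting reads, and estimates < 0.5 were set to 0.5.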

Variant | yeast fitness
GUUCCGUUGGGGUAAUGCUAACGCGCCUCCGUCCUAAGGAGAAGAUUGCGGGUUCGAGUGGCGUCCGGAACG | 0.61
GUUCCGUUGGGGUAAUGGUAACGCAUCUCCCCCCUAAGGAGAAGACUGCAUGUUCGAGACCCGAACGGAACG | 0.628
GUUCCGUUGGGGUAAUGGUAACGCGUCUCCCUCCUAAGCAGAAGACUGCGGGUUCGAGUCUCGUACGGAACG | ≤ 0.5
GUUCCGUUGGGGCAAUGGUAACGCGUCUCCCUCCUAUGGAGAAGACUGCGGGUUCGAGUCCCGUACGGAACG | ≤ 0.5
GUUCCGUUGGGGUAAUGGUAACGCGUCUCCCUCCUAAGGAGAAGACUCCGCGCUCGUGUCCCGUAUGGAACG | ≤ 0.5
GUUCCGUUGGGGUAAUGGGAACGCGUCUCCCUCCUAAGGAGAAGACUGCGGGUUCGAGUCCCGUACGGAACG | 0.577
GUUCCGUUGGGGGAAUGGUAACGCGUCUCCCUCCUAAGGAGAAGACUGCGGGUUCGAGUCCCGUACGGCACG | 0.531
GUUCCGUUGGGGGAAUGGUAGCGCGUCUCCCUCCUAAGGAGAAGACUGCGGGUUCGAGUCCCGUACGGAACG | 0.785
GUUCCGUUGGGGUAAUGGUAACCCAUCUCCCUCCUAAGGAGAAGACUGCGGGUUCGAGUCCCGUACGGAACG | 0.977
GUUCCGUUGGGGUAAUGGGAACGCGUCUCCCUCCUAAGGAGAAGCCUGCGGGUUCGAGUCCCGUACGGAACG | ≤ 0.5
GUUCCGUUGGGGUAAUGGUAACGCGUCUCCCUCCUAAGGAGAAGACUGCGGGUUCGAGUCCCGUACGCAACG | 0.597
GUUCCGUUGGGGUAAGGGUAACGCGUCUCCCUCCAAAGGACAAGACUGCGGGUUCGAGUCCCGUACGGAACG | ≤ 0.5
GUUCCGUUGGGGAAAGGGUAACGCGACUCCCUCCUAAGGAGAAGACUGCGGGUUCGAGUCCCGUAUGGAACG | ≤ 0.5
GUUCCGUUGGGGUAAAGGUAACGUGUCUCCCUCCUAAGGAGAAGACUGCGGGUUCGAGUCCCGUACGGAACG | ≤ 0.5
GUUCCGUUGGGGUAACGGUAACGUGUCCCCCUCCUAAGGAGAAGACUGCGGGUUCGAGUCCCGUACGGAACG | ≤ 0.5
GUUCCGUUGGGGUAAUGGUAACCCGUCUCCCUCCUAAGGAGAAGACUGAGGGUUCGAGUCCCGUAGGGAACG | ≤ 0.5
GUUCCGUUGGGGGAAUGGUAACCCGUCUCCCUCUUAAGGAGAAGACUGCGGGUUCGAGCCCCGUAUGGAACG | ≤ 0.5
GUUCCGUUGGGGGAAUGGUAACGCGUCUCCCUGCUAAGGAAAAGACUGCGGGUUCGAGUCCCAUACGGCACG | ≤ 0.5
GUUCCGUUGGGGGAAUGGUAACGCGUCUCCCUCCUAAGGAGAAGACUGCGGGUUCGAGUCCGGUACGGAACG | ≤ 0.5
GUUCCGUUGGGGUAACGGUAUCGCGUCUCGCUCCUAAGGAGAAGACUGCCGGUUCGAGUCCCGUACGGAACG | ≤ 0.5
GUUCCGUUGGGGUAAUGGUAACGCGACUCUCUCCUAAGGAGAAGACUACGGGUAGGAGUCCCGUUCGGAACG | 0.664
GUUCCGUUGGGGUAAUGGCAACGCGUCUCCCUCCUAAGGAGAAGUCUGCGGGUUCGAGUCCCGUACGGAACG | ≤ 0.5
GUUCCGUUGGGGUAAAGGUAACGCGUCUCACUCCUAAGGAGAAGACUGCGGGUUCGAGUCCCGUACGGUACG | ≤ 0.5
GUUCCGUUGGGGUAAUGGUAACGCGCCUCCCUCCUAAGGAGAAGCCUGCGGGUUCGCGGCCCGUACGGAACG | ≤ 0.5
GUUCCGUUGGGGUAAUGGUAACGCGUCUCCCUCCUAAGGAGAAGACUGCGGGUUCGAAUCCCGUACGGAACG | 0.722

Variant | yeast fitness
GUUCCGUUGGGGUAAUGGUAACGCGUCACCCUCCUAAGAAGAAGACUACGGGUUCGAGUCCCGUACAGAACG | ≤ 0.5
GUUCCGUUGGGGUAAUGGUAACGCGUCUCCCUCCUAAGGAGAAGACUGCGGCUCCGUGUCCCGUACGGAACG | ≤ 0.5
GUUCCGUUGGGGAAAGGGUAACGCGACUCCCUCCUAAGGAGAAGACUGCGGGUUCGAGUCCCGUGCGGAACG | ≤ 0.5
GUUCCGUUGGGGUAAUGGUAACGCGUCUCCCUCCUAACGAGAAGACUGAGGGUUCGAGUCCCGUACGGAACG | 0.583
GUUCCGUUGGGGUAAUGGUAACGCGUCUCCCUCCUAAGGAGAACACUGCGGGUUCGAGUCCCGUACGGAACG | 0.639
GUUCCGUUGGGGUAAUGGUAACGCGUCUCCCUCCUAAGGAGAAGACUCCGGGUUCGAGUCCCGUACGGAACG | 0.687
GUUCCGUUGGGGUAAUGGCAACGCGUGGCCCUCCUAAGGAGAAGACUGCGGGUUCGAGUCCCGUACGGAACG | ≤ 0.5
GUUCCGUUGGGGUAAUGGUAACGCAUCUCCCUCCUAUGGAGAAGACUGCGGGUUCGAGUCCCGUACGGAACG | 0.573
GUUCCGUUGGGGUAAUGGUAACACGUCUCCCUCGUAAGGAGAAGACUGCGGGUUCGAGUCCCGUACGGAACG | ≤ 0.5
GUUCCGUUGGGGUAAUGGUAACCCGUCUCCCUCCUAAGGAGAAGACUGUGGGUUCAAGUCCCAUACGGAACG | ≤ 0.5
GUUCCGUUGGGGUAAUGGUAACGCAUCUCCCUCCUUAGGAGAAGACUGCGGGUUCGAGUUCCGUACGGAACG | ≤ 0.5
GUUCCGUUGGGGUAAUGGUAACGCGUCUCCCUCCUAAGGAGAAGACUACGGGUUCGAGUCCCGUACGGUACG | ≤ 0.5
GUUCCGUUGGGGUAAAGGUAACGCGUCUUCCUCCUAAGGAGAAGACUGCGGGCUCGAGUCCGGUACGGAACG | ≤ 0.5
GUUCCGUUGGGGUAAUGGUAACCCGUCUCCCUCCUGGGGAGAAGACUGCGGGUUCGAGUCCCGUACGGAACG | 0.774
GUUCCGUUGGGGUAAUGGAAAGGCGUCUCCCUCCUAAGGAGAAGACUGCGGGUUCGAGUCCCGUACGCAACG | ≤ 0.5
GUUCCGUUGGGGUAAUGGUAACGCGUCACCCUCCUAAGAAGAAGACUGCGGGUUCGAGUCCCGUACGGAACG | ≤ 0.5
GUUCCGUUGGGGUAAUGGUAACGCGCCUCCCUCCUAAGGAGAAGACUGCGGGUUCGAGUCCCGUACGGAACG | 0.569
GUUCCGUUGGGGUAAAGGUAACCCGUCUCUCUCUUAAGGAGAAGACUGCGGGUUCGAGUCCCGUACGGUACG | 0.844
GUUCCGUUGGGGUAAUGGUAACGCGUCUCCCUCCUAAGGAAAAGACUGCGGGUUCGAGUCCCGUACGGUACG | ≤ 0.5
GUUCCGUUGGGGUAAUGGAAGCGCGUUUCCCUCCUAAGCAGAAGACUGCGGGUUCGAGUCCCGUACGGAACG | ≤ 0.5
GUUCCGUUGGGGUAAAGGUAACCCGUCUCUCUCUUAAGGAGAAGACUGCGGGUUCGAGUCCCGUACUGAACG | 0.537
GUUCCGUUGGGGUAAUGGUAACGCGUCUCCCUCCUAAGAAGAAGACUGCGGGUUCGAGUCCCGUACGGAACG | 0.63
GUUCCGUUGGGGUAAUGGUAACGCGUCUCCCUCCUAAGCAGAAGACCGCGGGUUCGAGUAGCGUACGGAACG | ≤ 0.5
GUUCCGUUGGGGUAAUGGUAACGCAUCUUCCUCUUAAGGAGAAGACUGCGGGUUCGAGUCCCGUACGGAACG | ≤ 0.5
GUUCCGUUGGGGUAAUGGUAACGCGACUCCCUCCUAAGGAGAAGACUGCGGGAUCGAGUCCCGUACGGAACG | ≤ 0.5

Variant | yeast fitness
GUUCCGUUGGGGUAAUGGUAACGCGCCUCCCUCCUAAGGAGAAGACUGCGGGUUCGAGUCUGGUACGGAACG | 0.62
GUUCCGUUGGGGUAAUGGUAACCCGUCUCCCUCCUAAGGAGAAGACUGCGGGUUCGAGUCCCGUACGGAACG | 1.07
GUUCCGUUGGGGUAAUGGUAACGCGUCUCCCUCCUAAGCAGAAGACCGCGGGUUCGAGUAGCGUACGGUACG | 0.528
GUUCCGUUGGGGUAAGGGUAACGCGUCUCCCUCCUAACGAGAAGACUGCGGGUUCGAGUCCCGUACGAAACG | ≤ 0.5
GUUCCGUUGGGGUAAAGGUAACGCGUCCUCCUCCUAAGAAGAAGACUGCGGGUUCGAGGCCCGUACUGAACG | ≤ 0.5
GUUCCGUUGGGGUAAUGGUAACGCGUCUCCCUCCUAAGGAGAAGACUGCCGGUUCGAGUCCCGUACGGAACG | 0.597
GUUCCGUUGGGGUAAUGGUAACGCGUCUCCCUCCUAAGGAGAAGACUGCAGGUUCGAGUCCCGUACGGAACG | 0.716
GUUCCGUUGGGGUAAUGGUAACGCAUCUCCCUCCUAAGGAGAAGACUGCGGGUUCGAGUCCUGUACGGAACG | ≤ 0.5
GUUCCGUUGGGGUAAUGGUAACGCGUCUCCCUCCUAAGGAGAAGACUGCGCGUUCGAGUCCCGUACGGAACG | 0.58
GUUCCGUUGGGGUAAUGGAAACGCGUCUCCCUCGUAAGGAGAAGACUGGGGGUUCGAGUCCCGUACGGAACG | ≤ 0.5
GUUCCGUUGGGGUAAUGGUAACGCGUCUCCCUCCUAAGGAGAAGACUGCGGGUUCCAGUCCCGUACGGAACG | 0.627
GUUCCGUUGGGGUAAAGGUAACGCGUCUCCCUCCUAAGGAGAAGACUGCGGGUUCGAGUACCGUACGGAACG | ≤ 0.5
GUUCCGUUGGGGGAAUGGUAACGCGUCUCUCACCUAGGGUGAAGACUGCGGGUUCGUGUCCCGUACGGAACG | ≤ 0.5
GUUCCGUUGGGGUAAUGGUAACGCGUCCCCCUCCUAAGGAGAAGACUGCGGGUUCGAGUCCCGUACGGAACG | 0.653
GUUCCGUUGGGGUAAUGGUAACGCGUCACCCUCCUAAGGAGAAGACUGCGGGUUCGAGUCCCGUACGAAACG | ≤ 0.5
GUUCCGUUGGGGUAAUGGUAACGCAUCUCCCUCCUUAGGAGAAGACUGCGGGUUCGAGUCCCGUACGGAACG | 0.615
GUUCCGUUGGGGUAAUGUUAAUGCGUCUCCCUCCUAAGCAGAAGACUGGGGGUUCGUGUCCCGUACGGUACG | ≤ 0.5
GUUCCGUUGGGGUAAUGGUAACGCGUCUCCCUCCUAAGGAGAACACUGCGGGUUCGAGUCCCGUAAGGAACG | 0.614
GUUCCGUUGGGGUAAAGGUAACGCGACUCCCUCUUAAGGAGAAGACUGCGGGUUGGAGUCCCGUACGGAACG | ≤ 0.5
GUUCCGUUGGGGUAAUGGUAACGCGUCUCCCUCCUAAGGAGAAGACUGCGAGUUCGAGUUCCGUACGGAACG | 0.79
GUUCCGUUGGGGUAAUGGUAACGCAUCUCCCUCGUAAGGAGAAGACUGCGGGUUCGAGUCCCGUACGGAACG | ≤ 0.5
GUUCCGUUGGGGUAAUGCUAACGCGCCUCCGUCCUAAGGAGAAGAUUGCGGGUUUGAGUCCCGUACGGAACG | ≤ 0.5
GUUCCGUUGGGGUAACGGUAUCGCGUCUCCCUCCUAAGGAGAAGACUGCGGGUUCGAGUCCCGUACGGAACG | ≤ 0.5
GUUCCGUUGGGGUAAUGGUAACGCGACUCCCUCCUAAGGAGAAGACUGCGGGUCCGAGUCCCGUACGGAACG | ≤ 0.5
GUUCCGUUGGGGGAAUGGUCACGCGUGUACCUCCUAAGGAGAAGACUGCGGGUUCGAGUCCCGUACGGAACG | ≤ 0.5
